Experimental data published in ChEMBL document CHEMBL3112470, “Design and synthesis of N₁-aryl-benzimidazoles 2-substituted as novel HIV-1 non-nucleoside reverse transcriptase inhibitors” (Bioorg Med Chem, 2014).
Activity calls are given as the source filed them. The rule behind the calls is not given here.

Tests used:
[1] = test system: Human immunodeficiency virus 2; assay: Antiviral activity against HIV-2 ROD; assay type: functional, organism-based; conditions: ISOLATE ROD
[2] = Selectivity index, ratio of CC50 for human MT4 cells to EC50 for HIV-1 3B; assay type: toxicity, cell-based; conditions: read-out: Ratio CC50/EC50
How it was run: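 Calculated as CC50/EC50, both from MT-4 cells: CC50 from the parallel viability assay, EC50 from the 5-day HIV-1 IIIB cytopathicity assay.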

[3] = test system: Human immunodeficiency virus 1; assay: Antiviral activity against NNRTI-resistant HIV-1 RES056 harboring reverse transcriptase K103N/Y181C double mutant; assay type: functional, organism-based
How it was run: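 MT-4 cells were infected with virus at about 100 times the CCID50 per ml of cell suspension and mixed with serial compound dilutions. They were incubated 5 days at 37 °C, then viable cells were counted. EC50 is the concentration that reduces virus-induced cytopathic effect by 50%. Cytotoxicity was measured in parallel in MT-4 cells.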

[4] = target: Human immunodeficiency virus type 1 reverse transcriptase (Human immunodeficiency virus 1, UniProt Q72547); assay: Inhibition of GST-tagged recombinant wild type HIV-1 reverse transcriptase p66/p51 RNA-dependent DNA polymerase activity expressed in Escherichia coli JM109 using dTTP as substrate after 40 mins by spectrofluorometric analysis
[5] = test system: Human immunodeficiency virus 1; assay: Antiviral activity against HIV-1 3B infected in human MT4 cells assessed as inhibition of virus-induced cytopathic effect after 5 days; assay type: functional, organism-based; conditions: Human immunodeficiency virus 1, 3B, MT4, 120 h
How it was run: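 MT-4 cells infected with HIV-1 IIIB at ~100 times the CCID50 per ml, mixed 1:1 with serial compound dilutions, incubated at 37 °C for 5 days. Viable cell number then determined. EC50 = concentration reducing virus-induced cytopathicity by 50%.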

[6] = Cytotoxicity against human MT4 cells assessed as cell viability; assay type: cell-based
How it was run: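 Uninfected MT-4 cells run in parallel with the antiviral assay. CC50 = concentration reducing MT-4 cell viability by 50%.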

Cc1cc(C)cc(Cn2c(SCC(=O)Nc3ccc(S(N)(=O)=O)cc3Cl)nc3ccc(Cl)cc32)c1
Activity [1]: inactive | selectivity ratio [2]: < 1 | Activity [3]: inactive | IC50 [4]: 86.6 µM | EC50 [5]: ≥ 22.6 µM | CC50 [6]: ≥ 18.6 µM

Cc1cc(C)cc(Cn2c(=S)[nH]c3ccccc32)c1
Activity [1]: inactive | selectivity ratio [2]: 4 | Activity [3]: inactive | IC50 [4]: 27.2 µM | EC50 [5]: 1.3 µM | CC50 [6]: 5.74 µM

Cc1cc(C)cc(Cn2c(SCC(=O)Nc3ccc(S(N)(=O)=O)cc3Cl)nc3ccccc32)c1
Activity [1]: inactive | selectivity ratio [2]: 530 | Activity [3]: inactive | IC50 [4]: 1.02 µM | EC50 [5]: 0.21 µM | CC50 [6]: 111 µM

Cc1cc(C)cc(S(=O)(=O)n2c(SCC(=O)Nc3ccc(C)cc3Cl)nc3ccccc32)c1
Activity [1]: inactive | selectivity ratio [2]: 135 | Activity [3]: inactive | IC50 [4]: 0.55 µM | EC50 [5]: 0.04 µM | CC50 [6]: 5.4 µM

Cc1cc(C)cc(S(=O)(=O)n2c(SCC(=O)Nc3ccc(S(N)(=O)=O)cc3Cl)nc3ccc(Cl)cc32)c1
Activity [1]: inactive | selectivity ratio [2]: 38 | Activity [3]: inactive | IC50 [4]: 3.04 µM | EC50 [5]: 0.62 µM | CC50 [6]: 23.4 µM

Cc1cc(C)cc(S(=O)(=O)n2c(=S)[nH]c3ccccc32)c1
Activity [1]: inactive | selectivity ratio [2]: 455 | Activity [3]: inactive | IC50 [4]: 1.35 µM | EC50 [5]: 0.09 µM | CC50 [6]: 41 µM

Cc1cc(C)cc(Cn2c(SCC(=O)Nc3ccccc3[N+](=O)[O-])nc3ccccc32)c1
Activity [1]: inactive | selectivity ratio [2]: 184 | Activity [3]: inactive | IC50 [4]: 3.91 µM | EC50 [5]: 1.05 µM | CC50 [6]: 194 µM

Cc1cc(C)cc(S(=O)(=O)n2c(SCC(=O)Nc3ccccc3[N+](=O)[O-])nc3ccc(Cl)cc32)c1
Activity [1]: inactive | selectivity ratio [2]: > 182 | Activity [3]: inactive | IC50 [4]: 37 µM | EC50 [5]: 1.3 µM | CC50 [6]: > 235 µM

COC(=O)c1ccc(NC(=O)CSc2nc3ccccc3n2Cc2cc(C)cc(C)c2)c(Cl)c1
Activity [1]: inactive | selectivity ratio [2]: 32 | Activity [3]: inactive | IC50 [4]: 40.3 µM | EC50 [5]: 6.03 µM | CC50 [6]: 191 µM

Cc1cc(C)cc(Cn2c(SCC(=O)Nc3ccc(S(C)(=O)=O)cc3Cl)nc3ccc(Cl)cc32)c1
Activity [1]: inactive | selectivity ratio [2]: < 1 | Activity [3]: inactive | IC50 [4]: 70.5 µM | EC50 [5]: > 88.8 µM | CC50 [6]: 88.8 µM

Cc1cc(C)cc(Cn2c(=S)[nH]c3ccc(Cl)cc32)c1
Activity [1]: inactive | selectivity ratio [2]: 4 | Activity [3]: inactive

Cc1cc(C)cc(S(=O)(=O)n2c(SCC(=O)Nc3ccc(C)cc3Cl)nc3ccc(Cl)cc32)c1
Activity [1]: inactive | selectivity ratio [2]: > 149 | Activity [3]: inactive | IC50 [4]: 46.4 µM | EC50 [5]: 1.57 µM | CC50 [6]: > 234 µM

Cc1cc(C)cc(S(=O)(=O)n2c(SCC(=O)Nc3ccccc3[N+](=O)[O-])nc3ccccc32)c1
Activity [1]: inactive | selectivity ratio [2]: ≥ 652 | Activity [3]: inactive | IC50 [4]: 100 µM | EC50 [5]: 0.04 µM | CC50 [6]: ≥ 26.1 µM

Cc1cc(C)cc(S(=O)(=O)n2c(SCC(=O)Nc3ccc(S(N)(=O)=O)cc3Cl)nc3ccccc32)c1
Activity [1]: inactive | selectivity ratio [2]: 1280 | Activity [3]: inactive | IC50 [4]: 18.5 µM | EC50 [5]: 0.02 µM | CC50 [6]: 25.6 µM

Cc1cc(C)cc(S(=O)(=O)n2c(SCC(=O)Nc3ccc(S(C)(=O)=O)cc3Cl)nc3ccc(Cl)cc32)c1
Activity [1]: inactive | selectivity ratio [2]: 7 | Activity [3]: inactive | IC50 [4]: 2.61 µM | EC50 [5]: 0.5 µM | CC50 [6]: 3.59 µM

O=C1Nc2ccc(Cl)cc2[C@@](C#CC2CC2)(C(F)(F)F)O1 [EFAVIRENZ]
EC50 [5]: 0.006 µM | CC50 [6]: > 6.34 µM

Cc1cc(C)cc(Cn2c(SCC(=O)Nc3ccc(C)cc3Cl)nc3ccccc32)c1
Activity [1]: inactive | selectivity ratio [2]: 32.1 | Activity [3]: inactive | IC50 [4]: 179 µM | EC50 [5]: 1.53 µM | CC50 [6]: 49.1 µM

Cc1cc(C)cc(S(=O)(=O)n2c(SCC(=O)Nc3ccccc3Cl)nc3ccccc32)c1
Activity [1]: inactive | selectivity ratio [2]: 1220 | Activity [3]: inactive | IC50 [4]: 51.9 µM | EC50 [5]: 0.088 µM | CC50 [6]: 107 µM

Cc1cc(C)cc(S(=O)(=O)n2c(SCC(=O)Nc3ccccc3Br)nc3ccc(Cl)cc32)c1
Activity [1]: inactive | selectivity ratio [2]: 37 | Activity [3]: inactive | IC50 [4]: 63.5 µM | EC50 [5]: 3.86 µM | CC50 [6]: 145 µM

Cc1cc(C)cc(S(=O)(=O)n2c(SCC(=O)Nc3ccccc3Br)nc3ccccc32)c1
Activity [1]: inactive | selectivity ratio [2]: ≥ 3930 | Activity [3]: inactive | IC50 [4]: 0.18 µM | EC50 [5]: 0.06 µM

Cc1cc(C)cc(Cn2c(SCC(=O)Nc3ccc(S(C)(=O)=O)cc3Cl)nc3ccccc32)c1
Activity [1]: inactive | selectivity ratio [2]: 196 | Activity [3]: inactive | IC50 [4]: 1.93 µM | EC50 [5]: 0.54 µM | CC50 [6]: 106 µM

Cc1cc(C)cc(S(=O)(=O)n2c(SCC(=O)Nc3ccc(S(C)(=O)=O)cc3Cl)nc3ccccc32)c1
Activity [1]: inactive | selectivity ratio [2]: > 5540 | Activity [3]: inactive | IC50 [4]: 0.12 µM | EC50 [5]: 0.04 µM | CC50 [6]: > 222 µM

Cc1cc(C)cc(S(=O)(=O)n2c(=S)[nH]c3ccc(Cl)cc32)c1
Activity [1]: inactive | selectivity ratio [2]: 1860 | Activity [3]: inactive | IC50 [4]: 1.76 µM | EC50 [5]: 0.05 µM | CC50 [6]: 93.1 µM

COC(=O)c1ccc(NC(=O)CSc2nc3ccccc3n2S(=O)(=O)c2cc(C)cc(C)c2)c(Cl)c1
Activity [1]: inactive | selectivity ratio [2]: 1320 | Activity [3]: inactive | IC50 [4]: 162 µM | EC50 [5]: 0.11 µM | CC50 [6]: 145 µM

Cc1cc(C)cc(Cn2c(SCC(=O)Nc3ccccc3Br)nc3ccccc32)c1
Activity [1]: inactive | selectivity ratio [2]: ≥ 128 | Activity [3]: inactive | IC50 [4]: 15 µM | EC50 [5]: 1.12 µM | CC50 [6]: ≥ 144 µM

COC(=O)c1ccc(NC(=O)CSc2nc3ccc(Cl)cc3n2S(=O)(=O)c2cc(C)cc(C)c2)c(Cl)c1
Activity [1]: inactive | selectivity ratio [2]: ≥ 27 | Activity [3]: inactive | IC50 [4]: 37.6 µM | EC50 [5]: 4.82 µM | CC50 [6]: ≥ 130 µM

Cc1cc(C)cc(Cn2c(SCC(=O)Nc3ccccc3[N+](=O)[O-])nc3ccc(Cl)cc32)c1
Activity [1]: inactive | selectivity ratio [2]: ≤ 5 | Activity [3]: inactive | IC50 [4]: > 249 µM | EC50 [5]: ≥ 26 µM | CC50 [6]: 131 µM

Cc1cc(C)cc(Cn2c(SCC(=O)Nc3ccccc3Cl)nc3ccc(Cl)cc32)c1
Activity [1]: inactive | selectivity ratio [2]: 7 | Activity [3]: inactive | IC50 [4]: > 255 µM | EC50 [5]: 19.6 µM | CC50 [6]: 141 µM

Cc1ccnc2c1NC(=O)c1cccnc1N2C1CC1 [NEVIRAPINE]
CC50 [6]: > 15 µM
